Source: PubChem (several laboratories)
MPTP inh = blocks calcium-induced mitochondrial swelling; hit rate 1.4% among 360,000; inhibition, % at 10 µM; isolated mouse mitochondria, Ca2+ swelling absorbance, 30 min;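 active means inhibition of 50% or more, scaled per plate between neutral and stimulator controls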
NR3A LBD binder = modulates the human NR3A ligand-binding domain | NR3A LBD differential scanning fluorimetry, Tm shift; 0% = protein alone, 100% = glycine-bound protein | Tm shift relative to glycine control, % at 25 µM | hit rate 2.5% among 340,000;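 active means melting temperature shift of at least 10% of the positive control shift, at one fixed dose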
SKN-1 inh = C. elegans SKN-1 inhibition | inhibition, % at 21.8 µM | hit rate 0.49% among 360,000 | C. elegans VP596 Pgst-4::GFP/RFP ratio, acrylamide-induced, 24 h;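 active means interference check ratio from 0.5 to 1.5 plus GFP to RFP signal ratio inhibition reaching or exceeding a fixed threshold, cut at about 30% in these data, passing the limit was not always enough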
ADAM10 inh = ADAM10 inhibition, QFRET primary screen; O14672; recombinant ADAM10, EDANS/DABCYL FRET peptide cleavage, 3 h; inhibition, % at 7 µM; hit rate 0.62% among 370,000; AID 720582;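 active means inhibition above a per-campaign cutoff equal to the mean of compounds falling between control-based bounds plus 3 SD, cut at about 20% in these data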
Target sequence (O14672 214-748 limits assumed): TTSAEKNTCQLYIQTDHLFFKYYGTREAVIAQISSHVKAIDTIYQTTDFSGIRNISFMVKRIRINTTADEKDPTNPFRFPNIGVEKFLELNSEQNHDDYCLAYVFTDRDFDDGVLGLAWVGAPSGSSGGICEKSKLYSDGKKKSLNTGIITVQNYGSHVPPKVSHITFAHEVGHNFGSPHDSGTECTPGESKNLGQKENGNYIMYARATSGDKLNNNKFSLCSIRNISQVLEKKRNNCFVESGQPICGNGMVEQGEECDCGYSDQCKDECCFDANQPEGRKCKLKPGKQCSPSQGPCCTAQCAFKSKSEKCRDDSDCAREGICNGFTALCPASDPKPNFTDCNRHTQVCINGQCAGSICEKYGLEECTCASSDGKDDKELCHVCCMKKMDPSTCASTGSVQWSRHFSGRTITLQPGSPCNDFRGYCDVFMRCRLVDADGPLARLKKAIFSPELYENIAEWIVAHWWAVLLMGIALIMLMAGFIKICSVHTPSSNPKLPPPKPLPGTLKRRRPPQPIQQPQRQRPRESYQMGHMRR
ADAM17 inh = ADAM17 inhibition, QFRET primary screen; inhibition, % at 6.95 µM; hit rate 0.83% among 370,000; recombinant ADAM17, EDANS/DABCYL FRET peptide cleavage;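 active means inhibition above the mean of compounds lying between control limits plus 3 SD, set per campaign, cut at about 8.5% in these data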
MT1-MMP act inh = inhibitors of human MT1-MMP activation; HT1080 RFP-PRO-GFP cells, GFP/RFP ratio fluorescence, overnight; percent of plate control window, DMSO zero; P50281; GFP/RFP ratio change, % at 20 µM; hit rate 0.061% among 360,000;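 active means GFP/RFP ratio change of at least 30% with cell ATP level not reduced by more than half and red fluorescence within 50% of control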
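Assay system – RFP-PRO-GFP reporter HT1080 cells · Compound dosing – single dose of 20 µM compound, 1% DMSO final · Incubation – overnight compound exposure at 37 °C · Measure – GFP/RFP fluorescence ratio · Benchmarks – DMSO wells and RFP-L50D-GFP cells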
Of the large screens only hits and unclear results are named; the others gave an inactive call. Only some compounds are listed: those with a hit (about 4.7% of all), similar ones and a draw of the others.

Cc1nc(Nc2cccc(Cl)c2)c2oc3ccccc3c2n1	NR3A LBD binder 36
CCOC(=O)c1sc2nc(CSc3ccccc3)nc(N3CCC(C(N)=O)CC3)c2c1C	none
CCN1CCN(CCNC(=O)c2ccc(/C=C3/Sc4ccccc4N(Cc4ccccc4C)C3=O)cc2)CC1	none
O=C1N[C@@H](Cc2c[nH]c3ccccc23)COC(=O)[C@H](Cc2ccc(F)cc2)C/C=C\C[C@@H]1CC(=O)N(CCO)Cc1ccccc1	none
Cc1ccc2nc(SCc3ccc([N+](=O)[O-])cc3)nc(C)c2c1	NR3A LBD binder 13
C[C@H](CO)N1C[C@H](C)[C@@H](CN(C)Cc2ccc(-c3ccccc3)cc2)Oc2c(NS(=O)(=O)c3cccs3)cccc2C1=O	none
COc1ccc(C2CC(c3ccc(Cl)cc3)=NN2c2ccc(S(N)(=O)=O)cc2)cc1 (centres undefined)	NR3A LBD binder 37
COc1ccc2c(c1)OC/C(=C/c1cccs1)C2=O	SKN-1 inh 54
O=c1[nH]c(C2CCN(S(=O)(=O)c3cccc(C(F)(F)F)c3)CC2)nc2c1nnn2Cc1cccc(F)c1	NR3A LBD binder 16
CCCNC(=O)CN(CCc1ccccc1)S(C)(=O)=O	NR3A LBD binder 12.7
COc1ccc(C(=O)COC(=O)CNC(=O)c2ccc(OC)cc2)cc1	NR3A LBD binder 11
O=C(Cn1c(=O)n(CCC(=O)N2CCc3ccccc3C2)c(=O)c2ccccc21)NCC1CCCO1 (centres undefined)	none
N#Cc1ccsc1NC(=O)c1ccccn1	none
CCOC(=O)C1=C(C)N(c2ccccc2)C(=O)/C1=C\c1cccs1	none
O=C(Nc1ccc2oc(-c3ccc4ccccc4c3)nc2c1)c1ccc2c(c1)OCCO2	NR3A LBD binder 10
CC(C(=O)N1CCN(C)CC1)N1C(=O)c2ccccc2C1=O (centres undefined)	SKN-1 inh 36
CC(C)(C)OC(=O)N1CCC(CC2CC(c3ccc(Cl)cc3)=NO2)(C(=O)NCC2CCCCC2)CC1 (centres undefined)	none
CN(C)c1ccc(NC(=O)Nc2ccc3snnc3c2)cc1	NR3A LBD binder 36
Cc1ccc2nc(N3CCN(CCO)CC3)nc(-c3ccccc3)c2c1	none
O=[N+]([O-])c1ccc(OCc2cccc(COc3ccc([N+](=O)[O-])cc3)n2)cc1	none
Cc1[nH]c2ccccc2c1C(=O)COC(=O)c1nccnc1N	none
Oc1ccc(Br)cc1-c1cc(-c2ccc(Cl)cc2)n[nH]1	NR3A LBD binder 42
COc1ccc(Cn2c(O)c(C=Nc3ccc(O)cc3)c3ccccc3c2=O)cc1	NR3A LBD binder 23
CCOC(=O)c1sc(NC(=O)CSc2nc(C)cc(-c3ccccc3)n2)c(C#N)c1C	none
CN(Cc1ccc(F)cc1)C(=O)c1ccc(NS(=O)(=O)c2ccccc2)cc1	NR3A LBD binder 13
COc1ccccc1NC(=O)Nc1nc(CC(=O)Nc2ccc(OC)c(OC)c2)cs1	NR3A LBD binder 17.3
O=C(OC1CCOC1=O)c1ccc2ccccc2n1 (centres undefined)	none
O=C(Nc1ccc2nn(-c3ccccc3)nc2c1)c1cccs1	NR3A LBD binder 25
Cc1ccc(N=c2ssnc2Cl)cc1	NR3A LBD binder 22
COC(=O)c1ccc(NC(=O)Nc2ccc(OC)cc2)cc1	NR3A LBD binder 10
CN1CCC(=NNC(=O)CN(c2ccccc2)S(=O)(=O)c2ccccc2)CC1	NR3A LBD binder 10
COc1cccc(/C=N/n2c(=S)n(C)c3cc(C)c(C)cc32)c1OC	none
CC(=O)Nc1ccc(-c2csc(Nc3cccc(C)n3)n2)cc1	NR3A LBD binder 26
CCOc1ccc(NCc2nc3ccccc3n2CCOc2ccccc2)cc1	ADAM10 inh 30
Cn1c(N)c(C(=O)COC(=O)c2cc(C3CC3)nc3ccccc23)c(=O)n(Cc2ccccc2)c1=O	NR3A LBD binder 18
CN(C)C(CNC(=O)CCc1nc2cc(Cl)ccc2n(Cc2ccccc2)c1=O)c1ccccc1 (centres undefined)	SKN-1 inh 57
Cc1occc1C(=O)N/N=C/c1c(O)ccc2ccccc12	NR3A LBD binder 32
CCN(CC)S(=O)(=O)c1cc(NC(=O)C2Cc3ccccc3C(=O)O2)ccc1C (centres undefined)	none
Cc1nonc1CN(C)C(=O)CC1C(=O)NCCN1Cc1ccccc1F (centres undefined)	NR3A LBD binder 11
CCOc1ccc(S(=O)(=O)NCCC(=O)NCCOc2ccccc2)cc1	NR3A LBD binder 65
Cc1c(Cl)c([N+](=O)[O-])nn1CCCC(=O)NCCc1ccccc1	none
O=C(Nc1ccc(O)cc1)c1cc2ccccc2c(=O)s1	NR3A LBD binder 24
CC(C)CC(=O)Nc1ccc(C(=O)Nc2cccc(O)c2)cc1	none
Cc1nn(C)c(C)c1S(=O)(=O)N(CC(=O)NCCCN1CCC(C)CC1)c1ccc(C(C)C)cc1	none
O=c1oc(-c2ccc(O)c(O)c2)cc2cc(O)cc(O)c12	NR3A LBD binder 20
Cc1[nH]c2ccccc2c1C(O)CN1CCC2(CC1)OCCO2 (centres undefined)	none
Cn1nnnc1SCC(=O)Nc1ccc2c(c1)OCCO2	none
CC(C)NC(=O)CN(C)S(=O)(=O)c1ccc(F)cc1	SKN-1 inh 36
NC(=O)C1CCN(c2oc(-c3ccccc3F)nc2S(=O)(=O)c2ccc(Cl)cc2)CC1	SKN-1 inh 37.7
C=CCNC(=S)N/N=C/c1ccc(OCc2ccccc2Cl)cc1	none
O=C(Nc1ccccn1)c1ccc(Br)c(S(=O)(=O)N2CCCCC2)c1	NR3A LBD binder 13
CC1=CC(c2ccccc2)=Nc2ccc(C)cc2N1	none
COc1ccc(S(=O)(=O)N2CCCC2CNC(=O)C(=O)Nc2ccc(F)cc2)cc1 (centres undefined)	NR3A LBD binder 11
Cc1cc([N+](=O)[O-])ccc1Nc1nc2ccccc2n2cnnc12	NR3A LBD binder 37
COc1ccc(C(=O)/C=C2/Sc3cc4c(cc3N2C)OCO4)cc1	none
O=C(O)C1CC=CCC1C(=O)Nc1ccccc1C(=O)N1CCN(c2ccc(Cl)cc2)CC1 (centres undefined)	none
COc1ccc(C#Cc2cccc(-c3nc(C(=O)NCCCN4CCOCC4)cc4c3[C@H](CCO)N(S(=O)C(C)(C)C)C4)c2)cc1OC (some centres undefined)	none (no result: NR3A LBD binder)
COc1cccc(Nc2nc(-c3ccc(O)cc3)cs2)c1	NR3A LBD binder 22.6
O=C1CCN(S(=O)(=O)c2ccccc2)CCN1CCOCc1ccc(C(F)(F)F)cc1	none
CCc1ccc(N2CCN(CCNC(=O)Nc3ccccc3)CC2)cc1	none
O=S(=O)([O-])C(c1ccccc1)[n+]1ccccc1 (centres undefined)	NR3A LBD binder 21
O=C(NNC(=O)c1ccc([N+](=O)[O-])cc1)c1ccc(NS(=O)(=O)c2cccs2)cc1	none
CN1CCN(c2oc(-c3ccccc3F)nc2S(=O)(=O)c2ccc(Cl)cc2)CC1	NR3A LBD binder 10.3 (no result: ADAM10 inh, ADAM17 inh)
COc1cccc(Nc2ccc(Nc3cccc(OC)c3)nn2)c1	NR3A LBD binder 33
Clc1ccc2c(N/N=C/c3cccnc3)ccnc2c1	none
